Test results as given in ChEMBL document CHEMBL5653631, “A Potent and Selective ULK1 Inhibitor Suppresses Autophagy and Sensitizes Cancer Cells to Nutrient Stress” (iScience, 2018).

What was measured:
[1] = molecular target: T1, Testis-specific serine/threonine-protein kinase 2 (Homo sapiens) (UniProt Q96PF2); test: Inhibition of human recombinant TSSK2 at 40 nM in presence of ATP by radiometric assay relative to control
T1 sequence (whole entry): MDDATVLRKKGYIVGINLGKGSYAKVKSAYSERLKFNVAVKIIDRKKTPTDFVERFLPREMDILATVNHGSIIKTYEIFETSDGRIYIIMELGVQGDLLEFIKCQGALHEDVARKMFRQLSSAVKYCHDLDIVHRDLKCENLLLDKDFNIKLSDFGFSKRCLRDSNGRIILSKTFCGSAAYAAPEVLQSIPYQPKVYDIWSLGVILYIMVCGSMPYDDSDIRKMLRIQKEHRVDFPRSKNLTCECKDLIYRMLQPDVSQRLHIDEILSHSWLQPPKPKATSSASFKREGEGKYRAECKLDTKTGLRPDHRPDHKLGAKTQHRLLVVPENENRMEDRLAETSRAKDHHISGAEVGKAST

[2] = molecular target: Dual specificity tyrosine-phosphorylation-regulated kinase 1A (Homo sapiens) (UniProt Q13627); test: Inhibition of human recombinant DYRK1A at 40 nM related to control ULK1
[3] = molecular target: Tyrosine-protein kinase CSK (Homo sapiens) (UniProt P41240); test: Inhibition of human recombinant CSK at 500 nM in presence of ATP by radiometric assay relative to control
[4] = molecular target: Serine/threonine-protein kinase pim-1 (Homo sapiens) (UniProt P11309); test: Inhibition of human recombinant PIM1 at 500 nM related to control ULK1
[5] = molecular target: ALK tyrosine kinase receptor (Homo sapiens) (UniProt Q9UM73); test: Inhibition of human recombinant ALK at 15 nM in presence of ATP by radiometric assay relative to control
Summary of the method: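 Panel of 327 recombinant human kinases in radiometric activity assays, each screened in duplicate at a single inhibitor concentration; percent activity remaining relative to vehicle control, percent inhibition taken as 100 minus activity remaining.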

[6] = molecular target: T2, Inhibitor of nuclear factor kappa-B kinase subunit beta (Homo sapiens) (UniProt O14920); test: Inhibition of human recombinant IKKb at 15 nM in presence of ATP by radiometric assay relative to control
T2 sequence (whole entry): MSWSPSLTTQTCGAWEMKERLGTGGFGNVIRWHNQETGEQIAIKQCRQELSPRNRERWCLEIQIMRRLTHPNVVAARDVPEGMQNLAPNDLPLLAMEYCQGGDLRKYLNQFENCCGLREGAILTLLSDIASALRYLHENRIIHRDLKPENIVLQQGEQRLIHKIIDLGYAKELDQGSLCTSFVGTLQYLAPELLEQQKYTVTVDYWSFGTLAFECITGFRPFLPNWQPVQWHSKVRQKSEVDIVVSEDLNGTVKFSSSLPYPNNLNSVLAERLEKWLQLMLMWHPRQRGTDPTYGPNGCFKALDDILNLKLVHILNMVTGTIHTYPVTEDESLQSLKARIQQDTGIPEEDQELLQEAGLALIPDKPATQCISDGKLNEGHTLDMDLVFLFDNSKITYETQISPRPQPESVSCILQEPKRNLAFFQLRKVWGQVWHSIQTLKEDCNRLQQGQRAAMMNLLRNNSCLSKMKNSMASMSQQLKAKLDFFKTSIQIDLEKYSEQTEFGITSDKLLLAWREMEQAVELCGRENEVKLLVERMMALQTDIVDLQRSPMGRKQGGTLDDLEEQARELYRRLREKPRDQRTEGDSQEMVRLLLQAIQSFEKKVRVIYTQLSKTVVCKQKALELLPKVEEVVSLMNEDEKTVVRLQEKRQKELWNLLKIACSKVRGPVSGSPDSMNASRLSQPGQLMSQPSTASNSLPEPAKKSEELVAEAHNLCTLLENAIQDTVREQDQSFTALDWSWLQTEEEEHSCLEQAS

[7] = molecular target: Serine/threonine-protein kinase MRCK beta (Homo sapiens) (UniProt Q9Y5S2); test: Inhibition of human recombinant MRCKb at 15 nM in presence of ATP by radiometric assay relative to control
[8] = molecular target: Casein kinase I isoform gamma-1 (Homo sapiens) (UniProt Q9HCP0); test: Inhibition of human recombinant CK1g1 at 15 nM related to control ULK1
[9] = molecular target: Tyrosine-protein kinase CSK (Homo sapiens) (UniProt P41240); test: Inhibition of human recombinant CSK at 15 nM related to control ULK1
[10] = molecular target: Dual specificity mitogen-activated protein kinase kinase 1 (Homo sapiens) (UniProt Q02750); test: Inhibition of human recombinant MAP2K1 at 15 nM related to control ULK1
[11] = molecular target: T3, Dual specificity protein kinase TTK (Homo sapiens) (UniProt P33981); test: Inhibition of human recombinant TTK at 15 nM related to control ULK1
T3 sequence (whole entry): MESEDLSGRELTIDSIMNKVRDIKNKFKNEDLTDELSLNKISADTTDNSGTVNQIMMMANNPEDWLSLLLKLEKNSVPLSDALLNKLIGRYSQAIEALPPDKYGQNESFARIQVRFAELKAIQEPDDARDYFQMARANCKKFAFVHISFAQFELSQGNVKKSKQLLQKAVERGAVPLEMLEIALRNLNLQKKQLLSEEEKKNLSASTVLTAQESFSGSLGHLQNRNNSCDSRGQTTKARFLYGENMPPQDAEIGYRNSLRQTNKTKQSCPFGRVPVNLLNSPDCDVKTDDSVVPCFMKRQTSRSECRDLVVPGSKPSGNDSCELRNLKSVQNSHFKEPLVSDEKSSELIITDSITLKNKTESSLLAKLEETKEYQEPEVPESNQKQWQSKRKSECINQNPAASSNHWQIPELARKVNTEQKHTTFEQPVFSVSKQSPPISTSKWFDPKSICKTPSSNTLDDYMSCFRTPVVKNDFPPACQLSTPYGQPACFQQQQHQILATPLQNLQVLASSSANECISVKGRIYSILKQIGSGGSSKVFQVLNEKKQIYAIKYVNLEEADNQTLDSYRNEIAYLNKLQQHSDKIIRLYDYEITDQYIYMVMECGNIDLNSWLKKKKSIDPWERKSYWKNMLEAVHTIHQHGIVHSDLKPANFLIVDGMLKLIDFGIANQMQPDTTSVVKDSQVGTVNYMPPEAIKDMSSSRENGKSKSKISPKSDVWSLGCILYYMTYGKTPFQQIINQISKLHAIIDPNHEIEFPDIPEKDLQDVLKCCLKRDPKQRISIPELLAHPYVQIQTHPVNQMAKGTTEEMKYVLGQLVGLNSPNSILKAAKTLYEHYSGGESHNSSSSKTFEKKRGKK

Tyrosine-protein kinase CSK (Homo sapiens), sequence (P41240 2-450 limits assumed): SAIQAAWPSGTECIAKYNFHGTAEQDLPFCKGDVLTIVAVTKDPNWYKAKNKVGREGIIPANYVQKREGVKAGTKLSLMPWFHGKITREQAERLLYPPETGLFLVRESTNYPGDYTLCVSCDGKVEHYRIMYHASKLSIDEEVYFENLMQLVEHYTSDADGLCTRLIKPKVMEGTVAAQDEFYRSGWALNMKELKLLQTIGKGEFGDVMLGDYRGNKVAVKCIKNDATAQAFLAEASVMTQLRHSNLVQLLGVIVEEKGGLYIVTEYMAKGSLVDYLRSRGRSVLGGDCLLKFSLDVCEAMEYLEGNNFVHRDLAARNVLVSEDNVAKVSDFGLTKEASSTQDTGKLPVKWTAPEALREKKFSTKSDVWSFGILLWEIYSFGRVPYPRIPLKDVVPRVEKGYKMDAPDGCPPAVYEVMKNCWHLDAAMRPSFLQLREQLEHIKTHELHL
Dual specificity mitogen-activated protein kinase kinase 1 (Homo sapiens), sequence (Q02750 whole entry): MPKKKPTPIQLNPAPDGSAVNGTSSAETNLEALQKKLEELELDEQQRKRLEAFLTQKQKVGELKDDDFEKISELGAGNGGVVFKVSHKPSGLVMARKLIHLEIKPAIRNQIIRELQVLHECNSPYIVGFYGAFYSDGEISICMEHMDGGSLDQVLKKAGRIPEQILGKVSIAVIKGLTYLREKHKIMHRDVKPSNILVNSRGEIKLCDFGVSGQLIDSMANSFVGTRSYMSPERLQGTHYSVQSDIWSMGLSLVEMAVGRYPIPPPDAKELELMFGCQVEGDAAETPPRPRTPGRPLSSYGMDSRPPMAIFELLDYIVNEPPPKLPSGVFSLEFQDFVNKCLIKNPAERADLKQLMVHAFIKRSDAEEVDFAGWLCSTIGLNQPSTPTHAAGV
ALK tyrosine kinase receptor (Homo sapiens), sequence (Q9UM73 19-1620 limits assumed): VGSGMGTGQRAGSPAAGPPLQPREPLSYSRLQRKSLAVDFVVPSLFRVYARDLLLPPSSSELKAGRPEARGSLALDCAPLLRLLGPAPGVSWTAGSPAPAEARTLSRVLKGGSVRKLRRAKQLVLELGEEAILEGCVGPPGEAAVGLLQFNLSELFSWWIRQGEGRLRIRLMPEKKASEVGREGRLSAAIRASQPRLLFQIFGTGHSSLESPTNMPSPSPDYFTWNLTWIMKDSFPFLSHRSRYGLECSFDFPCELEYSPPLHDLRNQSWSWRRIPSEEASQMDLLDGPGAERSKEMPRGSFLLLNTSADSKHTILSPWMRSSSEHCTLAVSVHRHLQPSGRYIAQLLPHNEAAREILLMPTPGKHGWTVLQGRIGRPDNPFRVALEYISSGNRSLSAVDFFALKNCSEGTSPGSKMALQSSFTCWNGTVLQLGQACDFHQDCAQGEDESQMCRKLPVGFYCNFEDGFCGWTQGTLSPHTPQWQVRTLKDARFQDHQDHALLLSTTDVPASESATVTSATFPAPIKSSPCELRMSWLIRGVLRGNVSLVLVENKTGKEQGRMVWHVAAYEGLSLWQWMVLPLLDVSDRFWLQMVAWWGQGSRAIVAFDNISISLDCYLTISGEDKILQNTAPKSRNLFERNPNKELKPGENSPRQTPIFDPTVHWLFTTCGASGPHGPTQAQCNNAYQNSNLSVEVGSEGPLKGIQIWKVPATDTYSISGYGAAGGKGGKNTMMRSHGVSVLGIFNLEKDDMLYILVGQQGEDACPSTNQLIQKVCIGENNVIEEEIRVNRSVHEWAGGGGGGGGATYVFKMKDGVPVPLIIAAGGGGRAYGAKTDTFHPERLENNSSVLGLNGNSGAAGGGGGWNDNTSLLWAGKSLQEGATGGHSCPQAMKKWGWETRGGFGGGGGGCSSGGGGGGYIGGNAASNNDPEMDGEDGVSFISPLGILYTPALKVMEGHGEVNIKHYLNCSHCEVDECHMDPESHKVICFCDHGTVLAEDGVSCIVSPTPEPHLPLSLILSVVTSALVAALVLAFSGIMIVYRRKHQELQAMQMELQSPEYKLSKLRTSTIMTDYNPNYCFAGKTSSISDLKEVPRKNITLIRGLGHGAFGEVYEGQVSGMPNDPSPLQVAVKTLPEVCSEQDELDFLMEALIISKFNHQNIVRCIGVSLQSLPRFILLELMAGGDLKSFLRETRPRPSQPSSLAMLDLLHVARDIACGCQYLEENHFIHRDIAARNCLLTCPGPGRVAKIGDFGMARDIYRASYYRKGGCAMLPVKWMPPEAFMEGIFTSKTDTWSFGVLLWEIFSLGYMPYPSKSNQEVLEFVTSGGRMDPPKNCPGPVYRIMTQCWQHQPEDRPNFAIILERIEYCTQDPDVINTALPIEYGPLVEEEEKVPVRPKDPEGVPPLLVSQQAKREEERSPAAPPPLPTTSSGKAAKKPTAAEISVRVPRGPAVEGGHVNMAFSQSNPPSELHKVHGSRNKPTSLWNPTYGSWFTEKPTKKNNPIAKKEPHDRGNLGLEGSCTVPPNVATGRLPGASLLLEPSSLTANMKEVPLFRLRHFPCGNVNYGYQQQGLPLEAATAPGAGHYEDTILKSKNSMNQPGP
Serine/threonine-protein kinase pim-1 (Homo sapiens), sequence (P11309 whole entry, looked up): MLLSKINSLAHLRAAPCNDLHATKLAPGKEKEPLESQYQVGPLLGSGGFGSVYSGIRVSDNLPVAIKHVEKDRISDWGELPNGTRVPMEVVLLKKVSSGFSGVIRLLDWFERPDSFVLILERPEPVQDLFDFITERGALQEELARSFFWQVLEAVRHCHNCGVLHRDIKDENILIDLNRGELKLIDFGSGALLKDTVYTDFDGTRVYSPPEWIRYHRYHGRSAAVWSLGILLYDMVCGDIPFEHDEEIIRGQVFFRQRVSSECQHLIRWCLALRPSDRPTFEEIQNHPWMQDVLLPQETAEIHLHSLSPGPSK
Casein kinase I isoform gamma-1 (Homo sapiens), sequence (Q9HCP0 whole entry, looked up, canonical isoform): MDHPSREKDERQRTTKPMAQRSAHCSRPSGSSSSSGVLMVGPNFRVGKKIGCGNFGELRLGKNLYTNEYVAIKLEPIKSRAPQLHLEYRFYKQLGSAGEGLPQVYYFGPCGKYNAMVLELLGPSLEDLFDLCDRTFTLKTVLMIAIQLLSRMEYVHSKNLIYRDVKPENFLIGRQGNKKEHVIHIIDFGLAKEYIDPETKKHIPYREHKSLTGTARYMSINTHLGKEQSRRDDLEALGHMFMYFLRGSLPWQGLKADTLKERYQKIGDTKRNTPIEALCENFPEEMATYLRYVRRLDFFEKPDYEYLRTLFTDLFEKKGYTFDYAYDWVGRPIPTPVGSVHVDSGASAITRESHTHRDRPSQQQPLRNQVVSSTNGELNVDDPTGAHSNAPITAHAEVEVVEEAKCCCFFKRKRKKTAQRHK
Serine/threonine-protein kinase MRCK beta (Homo sapiens), sequence (Q9Y5S2 whole entry, canonical isoform): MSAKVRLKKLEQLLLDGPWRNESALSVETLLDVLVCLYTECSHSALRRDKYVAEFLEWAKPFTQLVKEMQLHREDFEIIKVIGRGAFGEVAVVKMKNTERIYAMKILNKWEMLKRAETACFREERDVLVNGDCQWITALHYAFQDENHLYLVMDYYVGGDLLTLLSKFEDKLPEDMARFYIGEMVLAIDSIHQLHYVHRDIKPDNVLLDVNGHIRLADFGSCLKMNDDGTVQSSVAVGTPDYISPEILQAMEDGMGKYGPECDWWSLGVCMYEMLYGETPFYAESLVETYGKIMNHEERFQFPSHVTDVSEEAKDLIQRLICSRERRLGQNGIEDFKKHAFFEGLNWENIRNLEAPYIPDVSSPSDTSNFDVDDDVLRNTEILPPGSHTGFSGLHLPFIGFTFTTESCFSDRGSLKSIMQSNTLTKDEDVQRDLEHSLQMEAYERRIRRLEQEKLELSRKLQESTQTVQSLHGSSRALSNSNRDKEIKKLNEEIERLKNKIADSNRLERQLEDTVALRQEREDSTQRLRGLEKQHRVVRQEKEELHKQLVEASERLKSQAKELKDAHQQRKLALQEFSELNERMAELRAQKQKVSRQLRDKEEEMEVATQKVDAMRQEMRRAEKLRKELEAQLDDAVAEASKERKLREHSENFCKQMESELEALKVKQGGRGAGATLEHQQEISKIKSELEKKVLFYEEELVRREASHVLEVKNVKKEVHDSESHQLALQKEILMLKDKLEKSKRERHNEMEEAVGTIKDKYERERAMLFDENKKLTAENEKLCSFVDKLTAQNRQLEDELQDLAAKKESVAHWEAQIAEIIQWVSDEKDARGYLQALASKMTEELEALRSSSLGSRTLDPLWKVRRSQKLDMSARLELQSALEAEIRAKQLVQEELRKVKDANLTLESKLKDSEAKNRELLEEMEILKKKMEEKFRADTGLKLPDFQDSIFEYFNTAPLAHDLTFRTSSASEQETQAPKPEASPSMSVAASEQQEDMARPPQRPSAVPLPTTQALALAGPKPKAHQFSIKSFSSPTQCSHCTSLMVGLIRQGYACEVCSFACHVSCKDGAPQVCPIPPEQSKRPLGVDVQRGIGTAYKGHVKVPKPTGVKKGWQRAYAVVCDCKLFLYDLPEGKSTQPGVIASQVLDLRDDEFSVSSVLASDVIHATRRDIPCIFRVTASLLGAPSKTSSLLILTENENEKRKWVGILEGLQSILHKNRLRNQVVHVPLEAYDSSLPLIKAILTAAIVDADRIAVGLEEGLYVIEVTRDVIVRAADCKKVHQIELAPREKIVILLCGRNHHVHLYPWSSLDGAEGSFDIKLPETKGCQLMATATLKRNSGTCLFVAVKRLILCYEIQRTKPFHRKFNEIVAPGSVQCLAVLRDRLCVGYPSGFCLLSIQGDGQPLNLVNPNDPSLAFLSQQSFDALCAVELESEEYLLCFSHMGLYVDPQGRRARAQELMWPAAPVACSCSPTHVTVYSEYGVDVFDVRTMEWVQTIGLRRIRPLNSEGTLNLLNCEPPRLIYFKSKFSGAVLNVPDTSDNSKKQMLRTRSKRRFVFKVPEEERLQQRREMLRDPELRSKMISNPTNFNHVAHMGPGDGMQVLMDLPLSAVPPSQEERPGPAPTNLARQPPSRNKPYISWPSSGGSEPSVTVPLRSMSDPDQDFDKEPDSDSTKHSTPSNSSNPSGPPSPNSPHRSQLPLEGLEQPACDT

Which inhibition [1] does the source give for `O=C(N[C@@H](C1CC1)C(F)(F)F)c1cc(-c2cnn3cc(-c4ccc(F)cc4)cnc23)cs1` here?
Its inhibition is 0%.

What about the fold change (FC) [2] of the same molecule?
Its fold change (FC) is 0.59.

Which results are given for `CNC(=O)c1ccccc1Oc1nc(Nc2cc(OC)c(OC)c(OC)c2)ncc1Br`?
inhibition [3]: 2%; fold change (FC) [4]: 0.03

For `CC(C)[C@H](NC(=O)c1cc(-c2cnn3cc(-c4ccc(OCCN5CCCCC5)cc4)cnc23)cs1)C(F)(F)F`, which inhibition [5] is on record?
Its inhibition is 0%.

And the inhibition [6]?
Its inhibition is 0%.

And the inhibition [7]?
The inhibition was 6%.

What about the fold change (FC) [8] of the same molecule?
The fold change (FC) was 0.

What about the fold change (FC) [9] of the same molecule?
The fold change (FC) was 0.14.

What about the fold change (FC) [10] of the same molecule?
Its fold change (FC) is 0.08.

And the fold change (FC) [11]?
The fold change (FC) was 0.25.
